# Measurements as given in publication PMC3819402 (Journal of medicinal chemistry, 2013).
# Entries after “also recorded” stand apart in the source; their conditions may differ. Where two headings read alike, the source gives them in different places.
# Columns and labels:
# [1] = tested on: MOLT-4; experiment: In vitro cytotoxicity, MOLT-4; type: cell-based; settings: Homo sapiens, MOLT-4, 96 h, read-out: IC50 (GI50) MOLT-4
# In short: (§1)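 Tumour cell lines were grown in DMEM or RPMI with 10% FBS and penicillin-streptomycin, then plated in twelve-well dishes. Test compound was added 24 h later at various concentrations. After 96 h, viable cells were counted by trypan blue exclusion from duplicate wells.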
# [2] = tested on: DAUDI; experiment: In vitro cytotoxicity, DAUDI; type: cell-based; settings: Homo sapiens, 96 h, read-out: IC50 (GI50) DAUDI
# In short: as §1
# [3] = tested on: N417; experiment: In vitro cytotoxicity, N417; type: cell-based; settings: Homo sapiens, N417, 96 h, read-out: IC50 (GI50) N417
# In short: as §1
# [4] = tested on: purified bovine brain tubulin; experiment: In vitro tubulin polymerization; type: biochemical; settings: 10 μM, 37 °C, absorbance at 340 nm over 40 min
# [5] = tested on: MES-SA / DX5; experiment: Cytotoxicity in multidrug-resistant subline MES-SA/DX5; type: cell-based, human; settings: all three pairs of sensitive and drug-resistant cancer cells
# [6] = tested on: tubulin in DU145 cells; experiment: In vivo; type: cell-based, human; settings: for polymerized versus soluble tubulin in cells: 24 h treatment
# [7] = tested on: SK-MEL-28; experiment: In vitro cytotoxicity, SK-MEL-28; type: cell-based; settings: Homo sapiens, SK-MEL-28, 96 h, read-out: IC50 (GI50) SK-MEL-28
# In short: as §1
# [8] = tested on: H80; experiment: In vitro cytotoxicity, H80; type: cell-based; settings: Homo sapiens, 96 h, read-out: IC50 (GI50) H80
# In short: as §1
# [9] = tested on: NAMALWA; experiment: In vitro cytotoxicity, NAMALWA; type: cell-based; settings: Homo sapiens, 96 h, read-out: IC50 (GI50) NAMALWA
# In short: as §1
# [10] = tested on: RF-1; experiment: In vitro cytotoxicity, RF-1; type: cell-based; settings: Homo sapiens, RF1, 96 h, read-out: IC50 (GI50) RF-1
# In short: as §1
# [11] = tested on: MCF-7; experiment: In vitro cytotoxicity, MCF-7; type: cell-based; settings: Homo sapiens, MCF7, 96 h, read-out: IC50 (GI50) MCF-7
# In short: as §1
# [12] = tested on: MES-SA; experiment: In vitro cytotoxicity, MES-SA; type: cell-based; settings: Homo sapiens, 96 h, read-out: IC50 (GI50) MES-SA
# [13] = tested on: SK BR-3; experiment: In vitro cytotoxicity, SK BR-3; type: cell-based; settings: Homo sapiens, SK-BR-3, 96 h, read-out: IC50 (GI50) SK BR-3
# In short: as §1
# [14] = tested on: H187; experiment: In vitro cytotoxicity, H187; type: cell-based; settings: Homo sapiens, NCI-H187, 96 h, read-out: IC50 (GI50) H187
# In short: as §1
# [15] = tested on: MIAPaCa2; experiment: In vitro cytotoxicity, MIAPaCa2; type: cell-based; settings: Homo sapiens, MIA PaCa-2, 96 h, read-out: IC50 (GI50) MIAPaCa2
# In short: as §1
# [16] = tested on: HCT116; experiment: In vitro cytotoxicity, HCT116; type: cell-based; settings: Homo sapiens, HCT-116, 96 h, read-out: IC50 (GI50) HCT116
# In short: as §1
# [17] = tested on: RF-48; experiment: In vitro cytotoxicity, RF-48; type: cell-based; settings: Homo sapiens, RF48, 96 h, read-out: IC50 (GI50) RF-48
# In short: as §1
# [18] = molecular target: porcine brain tubulin, preformed microtubules (paclitaxel binding site) (Sus scrofa, UniProt P02550+P02554); experiment: Competitive mass spectrometry binding assay, paclitaxel site; settings: paclitaxel 1.2 μM, 1 mM GTP, competitor 0.1–100 μM
# [19] = tested on: Caco-2 cells
# [20] = tested on: T47D; experiment: In vitro cytotoxicity, T47D; type: cell-based; settings: Homo sapiens, 96 h, read-out: IC50 (GI50) T47D
# In short: as §1
# [21] = tested on: BT20; experiment: In vitro cytotoxicity, BT20; type: cell-based; settings: Homo sapiens, BT-20, 96 h, read-out: IC50 (GI50) BT20
# In short: as §1
# [22] = tested on: HepG2 cells; experiment: Cytotoxicity to HepG2; type: cell-based; settings: 4 h exposure, Alamar Blue
# [23] = tested on: various tumor cell lines; experiment: Cytotoxicity across a wide spectrum of cancer cell lines; type: cell-based; settings: Homo sapiens, read-out: IC50 values across tumor cell lines of Table 3
# In short: as §1
# [24] = tested on: DU145 cells; experiment: Fluorescent tubulin staining, mitotic spindle; type: cell-based, human; settings: 24 h exposure; 25 nM in Figure 2
# [25] = tested on: PC3; experiment: In vitro cytotoxicity, PC3; type: cell-based; settings: Homo sapiens, PC-3, 96 h, read-out: IC50 (GI50) PC3
# In short: as §1
# [26] = tested on: DU145; experiment: In vitro cytotoxicity, DU145; type: cell-based; settings: Homo sapiens, DU-145, 96 h, read-out: IC50 (GI50) DU145
# [27] = tested on: DU145 cells; experiment: Cell cycle progression by flow cytometry; type: cell-based, human; settings: 24 h, propidium iodide
# In short: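 DU145 cells were grown in DMEM with 10% FBS and penicillin-streptomycin, then treated 24 h after plating. Harvest was 24 h after treatment, pooling trypsinised and non-attached cells. Cells were PBS-washed and fixed in ice-cold 70% ethanol for at least 24 h. They were stained with propidium iodide plus RNase A (0.5 mg) for 30 min at 37 °C, run on a FACScan, and analysed for cell-cycle distribution.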
# [28] = tested on: DU145 cells; experiment: PARP cleavage western blot, tumor cells; type: cell-based, human; settings: tumor cell line
# In short: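 DU145 cells in 100 mm plates were treated 24 h after plating with DMSO or increasing concentrations of test compound, then collected at set time points. Frozen pellets were lysed in 0.1% Triton X-100 buffer with protease inhibitors. Equal protein was run on 10% SDS-PAGE and moved to nitrocellulose. The blot was probed with anti-PARP antibody and IRDye 800 secondary, then scanned on Odyssey for PARP cleavage.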
# [29] = tested on: normal cell line; experiment: PARP cleavage, normal cell line; type: cell-based; settings: data not shown
# [30] = molecular target: porcine brain tubulin (vinblastine binding site) (Sus scrofa, UniProt P02550+P02554); experiment: Competitive mass spectrometry binding assay, vinblastine site; settings: vinblastine 1.2 μM, no GTP; competitor 0.1–100 μM
# [31] = tested on: BT20 human breast tumor xenograft; experiment: Nude mouse xenograft assay
# [32] = tested on: MIA-PaCa-2 cells; experiment: Soft agar assay; type: cell-based, human; settings: three weeks of growth
# [33] = tested on: LNCAP; experiment: In vitro cytotoxicity, LNCAP; type: cell-based; settings: Homo sapiens, 96 h, read-out: IC50 (GI50) LNCAP
# In short: as §1
# [34] = tested on: HCT15; experiment: In vitro cytotoxicity, HCT15; type: cell-based; settings: Homo sapiens, HCT-15, 96 h, read-out: IC50 (GI50) HCT15
# In short: as §1
# [35] = tested on: SKOV3; experiment: In vitro cytotoxicity, SKOV3; type: cell-based; settings: Homo sapiens, SK-OV-3, 96 h, read-out: IC50 (GI50) SKOV3
# In short: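 Tumour cells grown in DMEM or RPMI with 10% fetal bovine serum and 1 unit/mL penicillin-streptomycin, plated in twelve-well dishes, then dosed 24 h later with test compound at various concentrations. After 96 h, viable cells counted in duplicate wells by trypan blue exclusion.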
smiles,measurement,setting,value
"COc1cc(OC)c(/C=C/S(=O)(=O)Nc2ccc(OC)c(NC(C)(C)C(=O)O)c2)c(OC)c1 [25c, (E)-2-(2-Methoxy-5-(2-(2′,4′,6′-trimethoxyphenyl)vinylsulfonamido)phenylamino)-2-methylpropanoic acid]",IC50,[1],30 nM
same,IC50,[2],30 nM
same,IC50,[3],30 nM
same,tubulin polymerization,[4],completely inhibit tubulin polymerization
same,resistance factors,[5],< 2
"CC(=O)O[C@H]1C(=O)[C@@]2(C)[C@H]([C@H](OC(=O)c3ccccc3)[C@]3(O)C[C@H](OC(=O)[C@H](O)[C@@H](NC(=O)c4ccccc4)c4ccccc4)C(C)=C1C3(C)C)[C@]1(OC(C)=O)CO[C@@H]1C[C@@H]2O [Paclitaxel, reference compound]",tubulin polymerization,[4],strong increase in turbidity
same,polymerized versus soluble tubulin in cells,[6],induced a shift from soluble to polymerized tubulin
"COc1cc(OC)c(/C=C/S(=O)(=O)Nc2ccc(OC)c(NCC(=O)O)c2)c(OC)c1 [25a, (E)-2-(2-Methoxy-5-(2-(2′,4′,6′-trimethoxyphenyl)vinylsulfonamido)phenylamino)acetic acid]",tubulin polymerization,[4],completely inhibit tubulin polymerization
"COc1ccc(NS(=O)(=O)/C=C/c2c(OC)cc(OC)cc2OC)cc1 [6i, (E)-N-(4-Methoxyphenyl)-2-(2′,4′,6′-trimethoxyphenyl)ethenesulfonamide]",IC50,[7],50 nM
same,IC50,[8],100 nM
same,IC50,[9],100 nM
same,IC50,[10],50 nM
same,IC50,[3],50 nM
same,IC50,[11],50 nM
same,IC50,[12],50 nM
same,IC50,[13],50 nM
"COC(=O)Nc1nc2cc(C(=O)c3cccs3)ccc2[nH]1 [nocodazole, Nocodazole, reference compound]",tubulin polymerization,[4],completely inhibit tubulin polymerization
"COc1cc(OC)c(/C=C/S(=O)(=O)Nc2ccc(OC)c(O)c2)c(OC)c1 [6p, (E)-N-(3-Hydroxy-4-methoxyphenyl)-2-(2′,4′,6′-trimethoxyphenyl)ethenesulfonamide]",IC50,[10],10 nM
same,IC50,[3],10 nM
same,IC50,[14],10 nM
same,IC50,[15],10 nM
same,IC50,[16],10 nM
same,IC50,[17],10 nM
"CC(=O)O[C@@]12CO[C@@H]1C[C@H](O)[C@@]1(C)C(=O)[C@H](O)C3=C(C)[C@@H](OC(=O)[C@H](O)[C@@H](NC(=O)OC(C)(C)C)c4ccccc4)C[C@@](O)([C@@H](OC(=O)c4ccccc4)[C@H]21)C3(C)C.O.O.O [docetaxel, reference compound]",competition with paclitaxel binding to tubulin,[18],effectively competed
"O=c1cc[nH]c(=S)[nH]1 [2-thiouracil, 2-Thiouracil, reference compound]",LD50 to Caco-2 cells,"[19]; human, Caco-2, 1 h",> 1000 µM
"COc1cc(OC)c(/C=C/S(=O)(=O)Nc2ccc(OC)c(N)c2)c(OC)c1 [6t, (E)-N-(3-Amino-4-methoxyphenyl)-2-(2′,4′,6′-trimethoxyphenyl)ethenesulfonamide]",IC50,[7],8 nM
same,IC50,[20],8 nM
same,IC50,[1],8 nM
same,IC50,[2],8 nM
same,IC50,[9],8 nM
same,IC50,[21],8 nM
same,LD50 to Caco-2 cells,"[19]; one hour incubation, Alamar Blue",>1000 µM
same,LD50 to HepG2 cells,[22],>1000 µM
same,IC50,[23],3 to 10 nM
same,effect on microtubule cytoskeleton / mitotic spindle,[24],complete depolymerization of the microtubule cytoskeleton
same,IC50,[25],8 nM
same,tubulin polymerization,[4],completely inhibit tubulin polymerization
same,IC50,[26],8 nM
same,competition with paclitaxel binding to tubulin,[18],did not compete
same,cell cycle distribution,[27]; 0.005 μM,accumulated in the G2/M phase
same,cell cycle distribution,[27]; 0.02 μM,a majority of cells showed G2/M arrest
same,PARP cleavage,[28],Full length PARP gets cleaved
same,PARP cleavage in normal cell line,[29],no PARP cleavage
same,competition with vinblastine binding to tubulin,[30],did not compete
same,resistance factors,[5],< 2
same,tumor growth in xenograft,"[31]; 20 mg/kg IP every other day, 6 injections, female nude mice",readily inhibited tumor growth
same,body weight,"[31]; 20 mg/kg IP, xenograft study",no body weight loss of more than 10%; also recorded: no reduction in body weight
same,anchorage-independent growth in soft agar,[32],inhibition of anchorage-independent growth of tumor cells in a dose dependent manner
same,IC50,[33],8 nM
same,polymerized versus soluble tubulin in cells,[6],concentration-dependent depolymerization of tubulin; also recorded: completely inhibits the polymerization of tubulin
same,tubulin depolymerization in paclitaxel pre-treated cells,"[6]; paclitaxel 24 h, then compound 4 h",effective at depolymerizing paclitaxel induced polymerized tubulin
same,IC50,[34],8 nM
same,IC50,[35],8 nM
"CC[C@]1(O)C[C@H]2CN(CCc3c([nH]c4ccccc34)[C@@](C(=O)OC)(c3cc4c(cc3OC)N(C=O)[C@H]3[C@@](O)(C(=O)OC)[C@H](OC(C)=O)[C@]5(CC)C=CCN6CC[C@]43[C@@H]65)C2)C1 [vincristine, reference compound]",competition with vinblastine binding to tubulin,[30],effectively competed
